Measurements from the EternaBench riboswitch data.

Test system: MS2 coat protein
Experiment: apparent Kd, MS2 coat protein; higher = weaker binding; RNA-MaP array; FMN 200 µM where present
Method in brief: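 Green signal from SNAP-549-labelled MS2 coat protein was normalised to red-channel RNA signal and to the median Fmax of control clusters. The protein was titrated from 0.7 or 1.5 nM, doubling to 3 µM, without and then with constant ligand, over designs transcribed by stalled E. coli RNA polymerase on Illumina sequencing-chip clusters, in 100 mM Tris-HCl pH 7.5, 80 mM KCl, 4 mM MgCl2, BSA, DTT, yeast tRNA and Tween-20. The apparent Kd is the median of filtered per-cluster binding-curve fits.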

[1] = designed as: ON switch for flavin mononucleotide, no ligand
[2] = ligand present: flavin mononucleotide, designed as: ON switch for flavin mononucleotide
[3] = designed as: OFF switch for flavin mononucleotide, no ligand
[4] = ligand present: flavin mononucleotide, designed as: OFF switch for flavin mononucleotide

Row | Sequence | apparent Kd [1] [nM] | apparent Kd [2] [nM] | apparent Kd [3] [nM] | apparent Kd [4] [nM]
1 | GUGCCUUGGGAGAAGGCAGUAUGCAAAGCAUCCUGAGGAUAUUCAUACCGGAAACGGACAUGAGGAUCACCCAUGUGGCACAAA | 864 | 57 |  | 
2 | AUACUCAUGUAAGGAUAUGCAGUCGAAACGGCUGCAGAAGGUACUAUAAUACAUGAGGAUCACCCAUGUCAAAAUAAAAUAGUU | 30.3 | 22.7 |  | 
3 | GGGCCAACAUGAGGAUCACCCAUGUAGGAUAUCGCUAUUGUAAUCAUGAAACAUGAUUACAAUAGCGAGAAGGACAUAUGCAAA |  |  | 7 | 7.7
4 | AUCAGCUCGUCAGGAUAUACAUCACUGCUUCGGCAGUGUAUCAUAACAACAUGAGGAUCACCCAUGUAGAAGGGACGAGCUGAU |  |  | 23.8 | 34.7
5 | AUAAUGUGAGGAUAUCAGUCGACUAGCUGCGGCUAGUCGACUGAGAAGGCACAUGAGGAUCACCCAUGUGUUUC |  |  | 17.9 | 40.8
6 | AAUAUGUUAGGAUAUGCGAAGUCAGGACACACACUGACGAAGCAGAAGGAACAUGAGGAUCACCCAUGUAAAAA |  |  | 27.3 | 31.4
7 | GUGUAGGGAGGAUAUACAUGAGGAUCACCCAUGUGAAUAAGAUAGAAUAAGAUAAAGUGUAGAAGGUCUAGUGU |  |  | 66 | 51.9
8 | CAAGGCUUCACAGGAUAUAUUGAUGACAUGAGGAUCACCCAUGUACCGGCAGUAGAAGGGUGAACGCUCGUGGCCACGUGCGUG | 130 | 35.6 |  | 
9 | CGGUCGAUAUCAGGAUAUCGAUUAAUUACAUGAGGAUCACCCAUGUUGACAUGGAAUAUAACAUGCGAGAAGGGAUUACGAUCG | 27.6 | 10.7 |  | 
10 | AAAAAGCGAGGAUAUACAUAGCUAAGACAUGUAAGCGAAAAACAUGAGGAUCACCCAUGUAGAAGGCGCAAAAA |  |  | 17.7 | 18.2
11 | ACCAAUGCAGGAUAUACAUGAGGAUCACCCAUGUAUAACCUACAUAGAUGAUUAUCAUGUAGAAGGGCAUUGGA |  |  | 11.7 | 8.43
12 | GUAAAGUGAGGAUAUGGUAAAUUAAUUAUUUAUUAAUUAAUCCAGAAGGCACAUGAGGAUCACCCAUGUAAAUG |  |  | 31.2 | 56.1
13 | AUAAUUAAGCGAGGAUAUAUAUAGAAUAAUUAUAUAGAAGGCGCAAAACAUGAGGAUCACCCAUGUCACCCAUGUUGUGUGUAA | 121 | 47.3 |  | 
14 | UUACCUUAUGAGAAGGCGGUCAUGAAACAUGAUCGAGGAUAUCAUGUAAACAUGAGGAUCACCCAUGUAUGGGUAUUAUGGUAG | 303 | 52 |  | 
15 | GUACUGAAGCUUUGCUUUAGUCGUACAUGAGGAUCACCCAUGUAGGAUAUGGUAGGCUUUGCUUACUAGAAGGAUAGAGUGAUU |  |  |  | 39.8
16 | CGGCGGAAAGGAUAUGCAUUAAUAUCCAAAUGUGGGCCACGACAUGAGGAUCACCCAUGUAGAAGGUUCAGCCG |  |  | 15.3 | 13.9
17 | UGGCUACAUGAGGAUCACCCAUGUCAGGAUAUGCCGUCGGCUUGCCUUCGUCGUUCGGGUAGAAGGGACUGCGG |  |  | 28.1 | 28.1
18 | ACGCAGAGAGGAUAUACAUGAGGAUCACCCAUGUAUAAACGCACUAACUCUCCUCACUGUAGAAGGCUCAUGCA |  |  | 11.7 | 20.4
19 | GGACGUCACAUUUACAUGAGGAUCACCCAUGUCUCUUGAUAUGAGGAUAUGUAUACGAAUCGUAUACAGAAGGCAUGGACGUCC | 71.7 | 29.8 |  | 

Row | Sequence | apparent Kd [1] [nM] | apparent Kd [2] [nM] | apparent Kd [3] [nM] | apparent Kd [4] [nM]
20 | GGGUUCAUGUAAGGAUAUGUAUUGUUAAUCGGAGCAGAAGGUACAUGAGGAUCACCCAUGUCAACCUAGAGCAGGGCUUUUUAG |  |  | 27 | 110
21 | UGAUCGAGAGAUCUUAGAUUCUGGUAGGAUAUACAAAAGUUGCGCUUUACAUGAGGAUCACCCAUGUAGAAGGACUAGAGUCUA |  |  | 7.45 | 8.66
22 | AAAGUGUGAGGAUAUCCGGGACUGGGCCGGGAGGUUCGGAAGGAGAAGGCACAUGAGGAUCACCCAUGUAACGG |  |  | 59.3 | 44.3
23 | ACUUUAACUCGACAUGAGGAUCACCCAUGUCCUAGUACUACACAGGAUAUCUCGGACUCCUCGUGAGAGAAGGGUGAGCACUAA | 395 | 587 |  | 
24 | UGCAGGCGAGGAUAUGCUCGGGUUGCUUGUCGAGAGGAUGCACAUGAGGAUCACCCAUGUAGAAGGUGUCUAUG |  |  | 47.5 | 56.2
25 | GGUCAUCAAGUCAGGAUAUCGUCUGGUCGAUCAGGCGAGAAGGGACAUGAGGAUCACCCAUGUCGACUCAUCAG |  |  | 28.7 | 127
26 | GCGACGAUCGAGAAGGCCACUACAUGAGGAUCACCCAUGUCGUGGUGUAUUGGAGGAUAUCGAUCAGCGUCUUAUGAGGACAUG |  |  | 5.13 | 7.68
27 | GCAGCACAGUUUUACAUGAGGAUCACCCAUGUCUAUUGAGAUGAGGAUAUGCAUCGAAUGAAGUUGCAGAAGGCAUUGUGCUGC | 11.2 | 6.46 |  | 
28 | UGAAAACAUGAGGAUCACCCAUGUCUAGGAGAUCGAGGAUAUGGGCCGGCACUAGGCGGGCCAGAAGGCGAAAAGU | 60.8 | 26.6 |  | 
29 | AAAAAACAUGAGGAUCACCCAUGUGAGGAUAUCCAAAAGUUAAAUAAAAAGACGAAAAGGAGAAGGCGCAAAAA |  |  | 110 | 84.2
30 | GGUUGACAAAGUCAACCAAAUCGAACAUGAGGAUCACCCAUGUAGGAUAUGCUACUCAAAGAGUAGCAGAAGGACAUGUGCUUU |  |  | 40.7 | 227
31 | CCGGUUUAUGGAGGAUAUGGAGCCUUAUUGGCUCCAGAAGGCUAAUAACAUGAGGAUCACCCAUGUCGGCGGUCUAAUGACCGA | 33.1 | 20.6 |  | 
32 | ACAGGUGCAGGAUAUACAUGAGGAUCACCCAUGUGAUUAGCAGUCCUCGGACUGCAAUGUAGAAGGGCACCUGU |  |  | 327 | 1120
33 | CUAAAGCAUGUAGGAUAUGCGUGGCGAAGCUAUGCAGAAGGACAUGAGGAUCACCCAUGUCUUUCCGUCUGCGUACAGACGGAA |  |  | 19.1 | 52.4
34 | UUAUUUAUGCAAGGAUAUCAUUAAUUUUUACGUCCUACAUGAGGAUCACCCAUGUUUAGUUUAUUUGAGAAGGUGCAUUGUCUG | 38.4 | 27.6 |  | 
35 | GUUUAGUGAGGAUAUGUGGCUUCGAUCGUGCGAAGAAGGCUACAGAAGGCACAUGAGGAUCACCCAUGUUCCUC |  |  | 101 | 728
36 | CUGCUAGUUGAGAAGGGACAACUUGGUGAUCGGACAUGAGGAUCACCCAUGUCAGGAUAUCAGGGUAGACCCAGCAGGGUGAAA |  |  | 6.56 | 7.83
37 | CGCUAUGACAUAGGAUAUUGGUACAUGAGGAUCACCCAUGUCAACCAUGAAGCUCGAUUUGUUGACAAGAAGGAUGUGGUAGCG | 6.65 | 7.63 |  | 
38 | UGUUGUAUUACAGGAUAUCUAUUAGAUUUAUUUAGAGAAGGGUAUUCACAUGAGGAUCACCCAUGUAUAUACGAGGAAGUUGUG | 57 | 58.6 |  | 

Row | Sequence | apparent Kd [1] [nM] | apparent Kd [2] [nM] | apparent Kd [3] [nM] | apparent Kd [4] [nM]
39 | UGUCGGAGCAGAGGAUAUUACAUGAGGAUCACCCAUGUAUGAACCAAUAGCUGGACACAGCAAUGUAAGAAGGCUGCUCCGACA |  |  | 11.4 | 133
40 | GGGCUGUCAGGAUAUCCCGGGUUUGGGUAAACCCGGGCCCGGGAGAAGGGACAUGAGGAUCACCCAUGUGGCCC |  |  | 32.1 | 31.8
41 | GUGUAUAGCCUCGAGGAUAUCCUGUAAUGCACAUGAGGAUCACCCAUGUAUGAGCGAGUUUUUUGGGAGAAGGCGAGUUAUCGGU | 26.6 | 16.9 |  | 
42 | AGUCGGAGCAGAGGAUAUUACAUGAGGAUCACCCAUGUAAUAAAUGGAAGCUGGAAACAGCAAUGUAAGAAGGCUGCUCCGACA |  |  | 16.4 | 47.9
43 | UACAGACAUGAGGAUCACCCAUGUGAGGAUAUCGAUAACGAUAAAAUAAUAUAAACAACGAGAAGGCACAGCAU |  |  | 34.3 | 40.3
44 | UUGCGGUCAGGAUAUGCAUGGCGGGACUUGCGUCGUGGCGUGGAGAAGGGACAUGAGGAUCACCCAUGUGGAGA |  |  | 88.2 | 65.7
45 | AGUGACGGUACAGGAUAUGCUGGACUUUGUCCAGCAGAAGGGUAUUAACAUGAGGAUCACCCAUGUUCCGUCACCAAAUUUAAU | 41 | 7.4 |  | 
46 | AGCAGACGAGGAUAUAAAUUUGAUAACAUGAGGAUCACCCAUGUGAUCGAUAGAUCAAAUUUAGAAGGCGUCUGCU |  |  | 647 | 940
47 | AAUUAUUUACAGAAGGAGUAAGAUUUUGUAUUACUAGGAUAUGUUAACAUGAGGAUCACCCAUGUGUUUGUAGGUUUUUUAUGU |  |  | 12.2 | 8.54
48 | CUCCUACAUGAGGAUCACCCAUGUCAGGAUAUCUCAGUGGUACCUAAAUUUACCACCCAGAGAAGGGACGUGCA |  |  | 13.3 | 17.7
49 | ACAUACUUUCGAGGAUAUCGGUGAUAAAUUUUACGAGAAGGCGAUAAAAGAUAUAAUCUUAUAGACAUGAGGAUCACCCAUGUA | 30.5 | 27.3 |  | 
50 | ACAUGUACAGGAUAUACAUGGAUGAUACACGUAUUUCCACUACAUGAGGAUCACCCAUGUAGAAGGGUACAUGA |  |  | 39.7 | 18.4
51 | UAUAUGUCAGGAUAUUAGUAGUGGACGAAUAAGACUACUGCUGAGAAGGGACAUGAGGAUCACCCAUGUUCCUC |  |  | 20.2 | 172
52 | CCUAAGGAGGUAGGAUAUUGUGUGGUGGCCGGGCUCCCACGGCGAGCGGCACAAGAAGGAUCCCUACAUGAGGAUCACCCAUGU | 25.5 | 20.3 |  | 
53 | UGGUACCAGGGAGGAUAUGGGAAGAUACAUGAGGAUCACCCAUGUUUAAGAAUGCCGAGAGGCAACUAGAAGGCCCUAGUACCU | 338 | 19 |  | 
54 | UCAUAAGAACAAGGAUAUCAAUAAAAUAUAAAUGCUACAUGAGGAUCACCCAUGUUUUAGCAUGGUGAGAAGGUGUAUUUACGG | 67.8 | 42.5 |  | 
55 | UUAGAAUUGCAAGGAUAUCUAAUUUAGAUAGUAAGAGAAGGUGCUUGAUAGUUACAUGAGGAUCACCCAUGUUUUUGGGUUUAU | 545 | 412 |  | 
56 | UCGAUAAGGAGAGGAUAUGGACAUGAGGAUCACCCAUGUACAUGGGAAUAUAUACUGAAUUUUUACUAGAAGGCUUACAUAUUU |  |  | 16.7 | 13.6
